These results are taken from ChEMBL document CHEMBL1275343, “A diverse series of substituted benzenesulfonamides as aldose reductase inhibitors with antioxidant activity: design, synthesis, and in vitro activity” (J Med Chem, 2010).

A short description of test [1]: Antioxidant activity in L-alpha-phosphatidylcholine dioleoyl liposome assessed as inhibition of AAPH-induced lipid peroxidation by LOOH assay. In kind it is functional. In outline: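 Unilamellar DOPC liposomes (0.8 mM) peroxidized by aqueous-phase peroxyl radicals from thermal decomposition of AAPH; Trolox standard; lipid hydroperoxide (LOOH) quantified against a calibration curve.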

For test [2], the target named is Aldo-keto reductase family 1 member B1 (Rattus norvegicus) (UniProt P07943). Description: Inhibition of Fischer-344 rat lens ALR2 at 100 uM. Type of test: tissue-based. As to conditions: Lens of camera-type eye.
Test [3] relates to Radical scavenging activity. Nature of the test: Antioxidant activity assessed as DPPH radical scavenging activity after 270 mins by least-square analysis. Type of test: functional. On the technique in general: DPPH is a stable violet radical that fades when it is reduced.
Test [4] addresses T1, Aldo-keto reductase family 1 member A1 (Rattus norvegicus, UniProt P51635).
T1 sequence (P51635 whole entry): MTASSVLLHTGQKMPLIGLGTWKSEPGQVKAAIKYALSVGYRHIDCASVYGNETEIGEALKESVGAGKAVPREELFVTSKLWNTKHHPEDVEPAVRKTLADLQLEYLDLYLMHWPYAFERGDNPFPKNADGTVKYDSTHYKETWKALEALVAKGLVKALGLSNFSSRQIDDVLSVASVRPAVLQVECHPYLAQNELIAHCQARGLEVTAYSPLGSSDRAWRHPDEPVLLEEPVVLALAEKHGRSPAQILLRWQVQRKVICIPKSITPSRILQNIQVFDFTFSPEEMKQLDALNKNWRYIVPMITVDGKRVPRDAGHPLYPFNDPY
Description: Inhibition of Fischer-344 rat kidney AK1A1.

Test [5] is filed under the species Rattus norvegicus. Nature of the test: Selectivity ratio of IC50 for Fischer-344 rat kidney AK1A1 to IC50 for Fischer-344 rat lens ALR2. Type of test: tissue-based. As to conditions: Lens of camera-type eye.
The target in test [6] is T2, Aldo-keto reductase family 1 member A1 (Rattus norvegicus) (UniProt P51635).
T2 sequence (whole entry): T1 sequence (P51635 whole entry)
Description: Inhibition of Fischer-344 rat kidney AK1A1 at 100 uM.

Test [7] can be described thus: DPPH radical scavenging activity assessed as initial rate of interaction at 0.2 mM. In kind it is functional. Put shortly:
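Equimolar compound and DPPH (0.2 mM each) in ethanol; initial rate estimated from the roughly linear absorbance decrease over the first 30 s. Triplicate.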

The test system of test [8] is Radical scavenging activity. Nature of the test: Antioxidant activity assessed as ratio of IC50 for DPPH radical scavenging activity to concentration of DPPH. In kind it is functional.
Test [9] addresses Aldo-keto reductase family 1 member B1 (Rattus norvegicus, UniProt P07943). Description: Inhibition of Fischer-344 rat lens ALR2 by least-square analysis. Type of test: tissue-based, Lens of camera-type eye. In outline:
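Lenses from Fischer-344 rats of both sexes as ALR2 source; NADPH oxidation followed spectrophotometrically. Five concentrations, IC50 by least-squares of linear portion of log(dose)-response curves (0.889<r²<0.994); triplicate.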

Test [10] is filed under the species Rattus norvegicus. Nature of the test: Selectivity ratio of inhibition of Fischer-344 rat lens ALR2sto inhibition of Fischer-344 rat kidney AK1A1 at 100 uM. As to conditions: Lens of camera-type eye. Type of test: tissue-based. Put shortly: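 Ratio of % inhibition of rat lens ALR2 to % inhibition of rat kidney ALR1, each measured at 100 μM compound.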
For test [11], the target named is T3, Aldo-keto reductase family 1 member A1 (Homo sapiens, UniProt P14550).
T3 sequence (P14550 whole entry): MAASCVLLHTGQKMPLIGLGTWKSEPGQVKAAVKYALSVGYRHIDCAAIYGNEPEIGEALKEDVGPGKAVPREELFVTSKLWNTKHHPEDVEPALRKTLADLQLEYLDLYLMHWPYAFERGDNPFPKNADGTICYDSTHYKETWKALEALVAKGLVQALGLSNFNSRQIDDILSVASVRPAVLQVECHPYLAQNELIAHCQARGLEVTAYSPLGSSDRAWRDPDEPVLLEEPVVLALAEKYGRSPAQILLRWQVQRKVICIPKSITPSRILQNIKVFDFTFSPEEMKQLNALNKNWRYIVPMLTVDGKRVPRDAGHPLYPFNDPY
Description: Inhibition of AK1A1.

Structures are written as SMILES. pIC50: −log10 of the molar value.

Usually pIC50 stands for the IC50 on a negative log10 scale, so that one unit is a factor of ten. The inhibition is the relative decrease from the control value, in per cent.

For the compound `O=S(=O)(c1ccccc1)N(Cc1ccc(Br)cc1F)c1cc(F)c(O)c(F)c1`, the pIC50 was 4.18 in test [1], 4.22 in test [3], 4.92 in [4] and 5.24 in test [9]. Also, the inhibition in [2] was determined as 74.6%; in [6] it was 69.2%. Moreover, the Ratio IC50 in the test filed under Rattus norvegicus [5] is 2.09. Moreover, the Activity in [7] was determined as 1 s⁻¹. In addition, in test [8], the Ratio is 0.3.
In the case of `O=C(O)CNS(=O)(=O)c1ccccc1`, the inhibition came to 51.7% in [2] and 30.5% in test [6]. The Selectivity ratio in the test listed under Rattus norvegicus [10] worked out at 1.69. Further, in test [9], the pIC50 was 4.06.
As for `O=[N+]([O-])c1ccc(S(=O)(=O)N(Cc2ccc(Br)cc2F)c2cc(F)c(O)c(F)c2)cc1`, the pIC50 was 4.21 in test [1], 4.21 in test [3], 4.81 in test [4] and 5.05 in test [9]. The inhibition was found to be 75.1% in test [2] and 69.8% in test [6]. Moreover, in the test listed under Rattus norvegicus [5], the Ratio IC50 worked out at 1.71. For the same compound, in test [7], the Activity amounted to 0.974 s⁻¹. In addition, the Ratio in test [8] was found to be 0.31.
As for `Nc1ccc(S(=O)(=O)N(Cc2ccc(Br)cc2F)c2cc(F)c(O)c(F)c2)cc1`, the pIC50 in test [1] was 4.14; in test [3], 4.21; in test [4], 6.49; in [9] it was 6.40. Also, the inhibition in test [2] came to 87.4%; in test [6] it was 95.3%. Also, the Ratio IC50 in the test filed under Rattus norvegicus [5] was 0.81. Besides, the Activity in test [7] stood at 0.977 s⁻¹. Further, the Ratio in [8] was 0.31.
As for `O=C1NOC[C@@H]1NS(=O)(=O)c1ccccc1`, the values for the inhibition in [2] and in test [6] were 48.9% and 2.67%, respectively. Further, the Selectivity ratio in the test filed under Rattus norvegicus [10] is 18.3. The compound further had a pIC50 in test [9] of 4.15.
`O=S(=O)(NCc1nnn[nH]1)c1ccccc1`: the inhibition in [2] stood at 23.8%; in [6] it was 19.9%. In the test filed under Rattus norvegicus [10], the Selectivity ratio stood at 1.2.
With `O=S(=O)(Nc1nnn[nH]1)c1ccccc1`, the inhibition worked out at 44.8% in [2] and 21.7% in test [6]. Also, in the test listed under Rattus norvegicus [10], the Selectivity ratio was 2.06.
For `O=[N+]([O-])c1ccc(S(=O)(=O)Nc2cc(F)c(O)c(F)c2)cc1`, the pIC50 was 4.34 in [1], 4.26 in test [3] and 3.88 in test [4]. Further, the inhibition in test [2] came to 63.9%; in test [6], 55.7%. In the test listed under Rattus norvegicus [5], the Ratio IC50 was 2.99. Besides, the Activity in [7] came out at 0.465 s⁻¹. Besides, the Ratio in test [8] is 0.27.
As for `COc1ccc(S(=O)(=O)Nc2cc(F)c(O)c(F)c2)cc1`, the pIC50 in test [1] was 4.26; in test [3] it was 4.34; in test [4], 4.62. In addition, the inhibition in test [2] turned out to be 79.5%; in test [6], 83%. In addition, in the test listed under Rattus norvegicus [5], the Ratio IC50 stood at 1.54. In addition, the Activity in [7] worked out at 0.661 s⁻¹. Further, the Ratio in [8] stood at 0.23.
Turning to `O=C(Nc1ccc(S(=O)(=O)Nc2cc(F)c(O)c(F)c2)cc1)c1ccccc1`, the pIC50 is 4.16 in test [1], 4.30 in test [3], 5.16 in test [4] and 5.10 in [9]. The values for the inhibition in test [2] and in [6] were 87.7% and 81.1%, respectively. Also, in the test filed under Rattus norvegicus [5], the Ratio IC50 came to 0.87. The Activity in test [7] was found to be 0.817 s⁻¹. In test [8], the Ratio stood at 0.25.
With `CS(=O)(=O)NC(=O)CNS(=O)(=O)c1ccccc1`, the inhibition in test [2] amounted to 32.9%; in [6], 12.2%. Further, in the test listed under Rattus norvegicus [10], the Selectivity ratio worked out at 2.69.
The corresponding values for `O=C1NOC[C@H]1NS(=O)(=O)c1ccccc1` are 25.7%, 22.4% and 1.15.
Turning to `CCCC(CCC)C(=O)O` [VALPROIC ACID], the pIC50 in test [11] is 4.30.
`CCNC(=O)Nc1ccc(S(=O)(=O)Nc2cc(F)c(O)c(F)c2)cc1`: the pIC50 in test [1] was 4.09; in test [3], 4.29; in test [4], 4.59; in [9] it was 4.42. In addition, the inhibition in test [2] amounted to 63.6%; in test [6], 68.5%. In the test filed under Rattus norvegicus [5], the Ratio IC50 worked out at 0.67. The Activity in test [7] turned out to be 0.859 s⁻¹. The Ratio in [8] is 0.28.
As for `O=S(=O)(Nc1cc(F)c(O)c(F)c1)c1ccc(-n2cccc2)cc1`, the pIC50 in test [1] was 4.01; in test [3], 4.31; in [4], 3.55; in test [9], 4.24. Besides, the results for the inhibition in [2] and in test [6] were 61.1% and 41.7%, respectively. Besides, the Ratio IC50 in the test listed under Rattus norvegicus [5] amounted to 4.92. In [7], the Activity turned out to be 0.489 s⁻¹. In test [8], the Ratio is 0.24.
For the compound `O=S(=O)(Nc1cc(F)c(O)c(F)c1)c1ccc(C(F)(F)F)cc1`, the negative-log IC50 (pIC50) in test [1] was 4.18; in test [3], 4.35; in test [4] it was 3.98; in test [9], 4.04. In addition, the values for the inhibition in test [2] and in test [6] were 55.8% and 50.6%, respectively. The Ratio IC50 in the test filed under Rattus norvegicus [5] stood at 1.15. The Activity in test [7] is 0.49 s⁻¹. Moreover, in [8], the Ratio was 0.23.
Take `Cc1c(C)c2c(c(C)c1O)CCC(C)(C(=O)O)O2` (centres undefined) [TROLOX]: the pIC50 is 4.03 in test [1] and 4.43 in test [3]. Also, in test [7], the Activity was 1.81 s⁻¹. Also, in test [8], the Ratio stood at 0.19.
For `O=S(=O)(c1ccccc1)N(c1cc(F)c(O)c(F)c1)S(=O)(=O)c1ccccc1`, the pIC50 in [1] was 3.86; in [3], 4.20; in [4], 5.01; in [9], 4.55. Moreover, the results for the inhibition in [2] and in [6] were 65.1% and 93.8%, respectively. Besides, in the test listed under Rattus norvegicus [5], the Ratio IC50 is 0.35. The Activity in [7] worked out at 0.967 s⁻¹. In addition, the Ratio in [8] stood at 0.32.
As for `COc1ccc(C(=O)Nc2ccc(S(=O)(=O)Nc3cc(F)c(O)c(F)c3)cc2)cc1`, the pIC50 in test [1] was 4.15; in test [3] it was 4.24; in test [4], 4.91; in test [9], 4.92. Also, the inhibition in [2] was 77.9%; in [6] it was 71.7%. The Ratio IC50 in the test filed under Rattus norvegicus [5] turned out to be 1.03. Further, the Activity in test [7] came out at 0.995 s⁻¹. For the same compound, the Ratio in test [8] turned out to be 0.26.
With `Nc1ccc(S(=O)(=O)Nc2cc(F)c(O)c(F)c2)cc1`, the results for the negative-log IC50 (pIC50) in [1], in test [3] and in [4] were 4.32, 4.35 and 4.99, respectively. Further, the inhibition was determined as 84.1% in test [2] and 85.4% in test [6]. In addition, the Ratio IC50 in the test listed under Rattus norvegicus [5] came out at 0.73. For the same compound, in [7], the Activity turned out to be 0.777 s⁻¹. Moreover, the Ratio in test [8] worked out at 0.22.
As for `O=S(=O)(Nc1cc(F)c(O)c(F)c1)c1ccccc1`, the results for the pIC50 in test [1], in [3] and in [4] were 4.02, 4.31 and 4.71, respectively. The inhibition stood at 71.3% in test [2] and 79.2% in [6]. Moreover, in the test filed under Rattus norvegicus [10], the Selectivity ratio is 0.89. Further, in the test filed under Rattus norvegicus [5], the Ratio IC50 amounted to 0.6. In addition, the Activity in [7] was 0.498 s⁻¹. The Ratio in [8] came to 0.25.
